Measured values: publication PMC8489566 (ACS nano, 2020)

Key:
[1] = test system: mouse-derived J774A.1 macrophages; format: cell-based
Procedure, shortened: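 J774A.1 macrophages plated 24 h in RPMI with 10% FBS, then treated with test compound (20 nM, 1 μM or 50 μM) for 1 h at 37 °C and washed; positive control was 5 μg/mL rat anti-mouse SIRPα. Human RBCs were EDTA-washed, opsonized with 20 μg/mL rabbit anti-RBC IgG (1 h, RT), and PKH26-labelled. They were added at 10:1 for 1 h at 37 °C, then fixed and Hoechst-stained for fluorescence imaging.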

SIRPα = test: CD47-Fc inhibition assay; format: binding, human; conditions: THP-1 macrophages, 1 μM or 50 μM peptide 1 h, Fc-receptor blockade, 2 μg/mL CD47-Fc, anti-Fc fluorescence, n = 2 sets of triplicates
human THP-1 macrophages = format: cell-based

nS-wt: CD47's eight amino acid binding loop, wild-type nano-Self peptide, C-terminal amide
phagocytosis by mouse macrophages ([1]; J774A.1 macrophages, opsonized RBCs, high concentrations (50 μM)): matches anti-CD47 blockade effects | effective activity in the mouse macrophage assay relative to the human assay ([1]; weaker in mouse than in human macrophages): ~ 100 fold | level of inhibition of CD47-Fc binding to macrophages (SIRPα): inhibited | phagocytosis levels at maximum peptide concentration (human THP-1 macrophages; 50 μM peptide, opsonized RBCs): well above those for nS-X and nS-XX controls | macrophages that internalize opsonized RBCs, peptide combined with anti-RBC (human THP-1 macrophages; maximum peptide concentration (50 μM), anti-RBC ~133 nM, n = 3): ~ 30% | phagocytosis compared with anti-CD47 (human THP-1 macrophages; saturating peptide, opsonized RBCs): gives the same result as anti-CD47
